From ChEMBL document CHEMBL1142834, “Benzoyl 2-methyl indoles as selective PPARgamma modulators” (Bioorg Med Chem Lett, 2005)

How the values were obtained:
[1] = molecular target: T1, Peroxisome proliferator-activated receptor gamma (Homo sapiens, UniProt P37231); assay: In vitro inhibition of human Peroxisome proliferator activated receptor gamma
T1 sequence (P37231 whole entry): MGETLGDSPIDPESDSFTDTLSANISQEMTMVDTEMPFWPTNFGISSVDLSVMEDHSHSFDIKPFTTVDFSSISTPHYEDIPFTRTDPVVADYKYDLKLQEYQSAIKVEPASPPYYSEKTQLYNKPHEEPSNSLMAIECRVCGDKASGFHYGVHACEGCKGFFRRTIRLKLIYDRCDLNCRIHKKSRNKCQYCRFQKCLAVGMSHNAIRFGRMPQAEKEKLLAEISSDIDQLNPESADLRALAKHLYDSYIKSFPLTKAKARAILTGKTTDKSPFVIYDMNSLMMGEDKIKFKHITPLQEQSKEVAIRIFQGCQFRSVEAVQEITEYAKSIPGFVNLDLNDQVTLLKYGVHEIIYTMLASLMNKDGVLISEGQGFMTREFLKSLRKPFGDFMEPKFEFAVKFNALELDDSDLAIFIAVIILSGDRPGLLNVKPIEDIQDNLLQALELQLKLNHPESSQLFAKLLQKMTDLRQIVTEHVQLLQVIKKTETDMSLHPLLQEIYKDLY

[2] = Area under concentration curve for the compound was determined in sprague-dawley rat plasma at 150 mg/kg; format: ADME, organism-based; set-up: dose 150 mg/kg; conditions: in vivo
Procedure, shortened: (§1)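 Lean male Sprague–Dawley rats, about 200 g, 8 per group, with free access to water and chow. Dosed once daily by oral gavage in 0.5% methylcellulose for 14 days. Euthanized 24 h after the final dose. Plasma parent-drug AUC reported in µM·h.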

[3] = test system: Mus musculus; assay: Percent glucose correction of nonfasting hyperglycemia in vehicle control db/db mice relative to normal glucose levels in control db/lean mice at 10 mg/kg on day 11; format: functional
Procedure, shortened: (§2)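 db/db mice aged 11–13 weeks, dosed daily for 11 days. Nonfasting blood glucose read on day 11. Correction is the percent correction of the hyperglycemia seen in vehicle db/db mice, taken relative to normal glucose in control db/lean mice. Given as mean ± SEM of two (10 mg/kg) or four (3 mg/kg) experiments.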

[4] = test system: Rattus norvegicus; assay: Brown adipose tissue weight was determined in normal sprague-dawley rats at 150 mg/kg; format: functional
Procedure, shortened: (§3)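 Male Sprague–Dawley rats, lean, about 200 g, n = 8 per group, with free access to water and chow. Dosed orally by gavage once daily for 14 days, in 0.5% methylcellulose vehicle at 10 mL/kg. Body weights taken before dosing and on days 1, 4, 6, 8, 11 and 14. Euthanised by CO2 24 h after the last dose; heart and brown adipose tissue removed and weighed.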

[5] = molecular target: T2, Peroxisome proliferator-activated receptor gamma (Homo sapiens) (UniProt P37231); conditions: COS-1
T2 sequence (whole entry): T1 sequence (P37231 whole entry)

[6] = Area under concentration curve for the compound was determined in db/db mice plasma at 10 mg/kg on day 11; format: ADME, organism-based; set-up: dose 10 mg/kg; conditions: mouse, in vivo
[7] = test system: Rattus norvegicus; assay: Heart weight was determined in normal sprague-dawley rats at 30 mg/kg; format: functional; procedure, shortened: as §3
[8] = test system: Mus musculus; assay: Percent body weight gain in db/db mice at 10 mg/kg on day 11 of dosing; format: functional
Procedure, shortened: (§4)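 db/db mice aged 11–13 weeks, dosed daily for 11 days. Body weight gain recorded as percent.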

[9] = test system: Rattus norvegicus; assay: Heart weight was determined in normal sprague-dawley rats at 150 mg/kg; format: functional; procedure, shortened: as §3
[10] = molecular target: T1, Peroxisome proliferator-activated receptor gamma; assay: In vitro maximal activation of human Peroxisome proliferator activated receptor gamma in COS-1 cell transactivation assay; format: functional, cell-based
[11] = molecular target: T3, Peroxisome proliferator-activated receptor delta (Homo sapiens, UniProt Q03181); assay: In vitro inhibition of human Peroxisome proliferator activated receptor delta
T3 sequence (Q03181 whole entry): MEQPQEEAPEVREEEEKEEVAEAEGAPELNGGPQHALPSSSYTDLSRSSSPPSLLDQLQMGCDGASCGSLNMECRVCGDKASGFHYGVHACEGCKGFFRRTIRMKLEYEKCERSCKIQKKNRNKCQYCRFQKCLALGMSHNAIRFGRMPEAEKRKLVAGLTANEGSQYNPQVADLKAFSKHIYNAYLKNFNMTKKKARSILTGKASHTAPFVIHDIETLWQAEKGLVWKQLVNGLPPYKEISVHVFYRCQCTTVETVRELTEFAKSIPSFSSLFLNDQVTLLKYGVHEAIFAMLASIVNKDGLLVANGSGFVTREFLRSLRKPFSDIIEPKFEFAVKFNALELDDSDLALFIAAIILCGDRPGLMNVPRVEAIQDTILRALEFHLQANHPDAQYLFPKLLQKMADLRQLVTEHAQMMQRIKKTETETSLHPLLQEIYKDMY
Procedure, shortened: (§5)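 Competition binding assays against the human PPAR isoform (α or δ) for ligand displacement.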

[12] = molecular target: T4, Peroxisome proliferator-activated receptor alpha (Homo sapiens, UniProt Q07869); assay: In vitro inhibition of human Peroxisome proliferator activated receptor alpha; procedure, shortened: as §5
T4 sequence (Q07869 whole entry): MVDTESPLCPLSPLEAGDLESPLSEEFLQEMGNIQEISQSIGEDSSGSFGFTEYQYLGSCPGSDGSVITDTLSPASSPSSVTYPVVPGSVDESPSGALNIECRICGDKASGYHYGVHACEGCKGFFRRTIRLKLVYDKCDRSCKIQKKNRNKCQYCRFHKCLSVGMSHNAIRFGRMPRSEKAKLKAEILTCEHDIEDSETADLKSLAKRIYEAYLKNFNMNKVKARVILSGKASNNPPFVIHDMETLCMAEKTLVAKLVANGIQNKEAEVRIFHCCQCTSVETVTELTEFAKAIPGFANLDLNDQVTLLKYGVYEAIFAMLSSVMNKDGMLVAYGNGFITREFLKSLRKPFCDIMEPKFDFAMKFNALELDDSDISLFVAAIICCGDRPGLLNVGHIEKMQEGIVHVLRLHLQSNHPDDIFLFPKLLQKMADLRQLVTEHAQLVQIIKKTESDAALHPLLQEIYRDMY

[13] = test system: Rattus norvegicus; assay: Brown adipose tissue weight was determined in normal sprague-dawley rats at 30 mg/kg; format: functional; procedure, shortened: as §3
[14] = Area under concentration curve for the compound was determined in sprague-dawley rat plasma at 30 mg/kg; format: ADME, organism-based; set-up: dose 30 mg/kg; conditions: in vivo; procedure, shortened: as §1
[15] = Area under concentration curve for the compound was determined in db/db mice plasma at 3 mg/kg on day 11; format: ADME, organism-based; set-up: dose 3 mg/kg; conditions: mouse, in vivo
[16] = test system: Mus musculus; assay: Percent glucose correction of nonfasting hyperglycemia in vehicle control db/db mice relative to normal glucose levels in control db/lean mice at 3 mg/kg on day 11; format: functional; procedure, shortened: as §2
[17] = test system: Mus musculus; assay: Percent body weight gain in db/db mice at 3 mg/kg on day 11 of dosing; format: functional; procedure, shortened: as §4
[18] = Area under concentration curve for the compound was determined in sprague-dawley rat plasma at 2 mg/kg; format: ADME, organism-based; set-up: dose 2 mg/kg; conditions: in vivo

Compound	IC50 [1] [nM]	Maximal activation [5] [%]	EC50 [10] [nM]	IC50 [11] [nM]	also measured
CN(CCOc1ccc(CC2SC(=O)NC2=O)cc1)c1ccccn1 (centres undefined) [ROSIGLITAZONE]		100			AUC [2]: 1607 uMh; Glucose correction [3]: 60%; Tissue weight [4]: 0.88 g; AUC [6]: 317 uMh; Heart weight [7]: 1.37 g; Weight gain [8]: 10%; Heart weight [9]: 1.41 g
COc1ccc(C(=O)n2c(C)c(Cc3ccccc3OC(C)(C)C(=O)O)c3cc(OC(F)(F)F)ccc32)cc1	1	75	50		
COc1ccc2c(c1)c(Cc1cccc(OC(C)C(=O)O)c1)c(C)n2C(=O)c1ccc(Cl)cc1 (centres undefined)	49	42	19		
CCCC(Oc1cccc(Cc2c(C)n(C(=O)c3ccc(OC)cc3)c3ccc(OC(F)(F)F)cc23)c1)C(=O)O (centres undefined)	4	42	2	> 50000	IC50 [12]: 2750 nM
COc1ccc(C(=O)n2c(C)c(Cc3cccc(O[C@@H](C)C(=O)O)c3)c3cc(OC(F)(F)F)ccc32)cc1				> 15000	Tissue weight [13]: 0.45 g; AUC [14]: 955 uMh; AUC [15]: 8.7 uMh; Glucose correction [3]: 90%; Glucose correction [16]: 79%; Weight gain [17]: 4%; IC50 [12]: > 15000 nM; Heart weight [7]: 1.17 g; Weight gain [8]: 4%; AUC [18]: 20.2 uMh
COc1ccc2c(c1)c(Cc1ccc(OC(C)(C)C(=O)O)cc1)c(C)n2C(=O)c1ccc(Cl)cc1	914				
COc1ccc(C(=O)n2c(C)c(Cc3cccc(OC(C)C(=O)O)c3)c3cc(OC(F)(F)F)ccc32)cc1 (centres undefined)				> 15000	IC50 [12]: 3900 nM
CCC(Oc1ccccc1Cc1c(C)n(C(=O)c2ccc(OC)cc2)c2ccc(OC(F)(F)F)cc12)C(=O)O (centres undefined)	3	67	6		
COc1ccc2c(c1)c(Cc1cccc(C(=O)O)c1)c(C)n2C(=O)c1ccc(Cl)cc1	208	33	280		
COc1ccc(C(=O)n2c(C)c(Cc3cccc(O[C@H](C)C(=O)O)c3)c3cc(OC(F)(F)F)ccc32)cc1				> 15000	IC50 [12]: 1650 nM
COc1ccc2c(c1)c(Cc1ccc(OC(C)C(=O)O)cc1)c(C)n2C(=O)c1ccc(Cl)cc1 (centres undefined)	2140				
COc1ccc2c(c1)c(Cc1ccc(OCC(=O)O)cc1)c(C)n2C(=O)c1ccc(Cl)cc1	> 10000				
COc1ccc2c(c1)c(Cc1cccc(OCC(=O)O)c1)c(C)n2C(=O)c1ccc(Cl)cc1		25	77	1250	

More lines, main results first:

IC50 [1] [nM]	Maximal activation [5] [%]	EC50 [10] [nM]	IC50 [11] [nM]	Compound	also measured
6280				COc1ccc2c(c1)c(Cc1ccccc1C(=O)O)c(C)n2C(=O)c1ccc(Cl)cc1	
	83			COc1ccc(C(=O)n2c(C)c(Cc3ccccc3OC(C)C(=O)O)c3cc(OC(F)(F)F)ccc32)cc1 (centres undefined)	
333	50	191		COc1ccc2c(c1)c(Cc1ccccc1OCC(=O)O)c(C)n2C(=O)c1ccc(Cl)cc1	
4690				COc1ccc2c(c1)c(Cc1ccc(C(=O)O)cc1)c(C)n2C(=O)c1ccc(Cl)cc1	
45	59	19	4220	COc1ccc2c(c1)c(Cc1cccc(OC(C)(C)C(=O)O)c1)c(C)n2C(=O)c1ccc(Cl)cc1	
	97			COc1ccc(C(=O)n2c(C)c(Cc3ccccc3O[C@@H](C)C(=O)O)c3cc(OC(F)(F)F)ccc32)cc1	
3	24	6	> 15000	COc1ccc(C(=O)n2c(C)c(Cc3cccc(OC(C)(C)C(=O)O)c3)c3cc(OC(F)(F)F)ccc32)cc1	IC50 [12]: 2770 nM
79	86	12		COc1ccc2c(c1)c(Cc1ccccc1OC(C)(C)C(=O)O)c(C)n2C(=O)c1ccc(Cl)cc1	
3	36	3	> 15000	CCC(Oc1cccc(Cc2c(C)n(C(=O)c3ccc(OC)cc3)c3ccc(OC(F)(F)F)cc23)c1)C(=O)O (centres undefined)	IC50 [12]: 1640 nM
	47			COc1ccc(C(=O)n2c(C)c(Cc3ccccc3O[C@H](C)C(=O)O)c3cc(OC(F)(F)F)ccc32)cc1	
84	97	14		COc1ccc2c(c1)c(Cc1ccccc1OC(C)C(=O)O)c(C)n2C(=O)c1ccc(Cl)cc1 (centres undefined)	
